From ChEMBL document CHEMBL1151962, “Identification of N,1,4,4-tetramethyl-8-{[4-(4-methylpiperazin-1-yl)phenyl]amino}-4,5-dihydro-1H-pyrazolo[4,3-h]quinazoline-3-carboxamide (PHA-848125), a potent, orally available cyclin dependent kinase inhibitor” (J Med Chem, 2009)
≈ marks a conversion by molar mass, not a printed value. Calls of active or inactive are those of the source. The calls are words filed in the database; no cut-off is given here.

Columns and labels:
A2780 = experiment: Antiproliferative activity against human A2780 cells after 72 hrs by cell Titer_Glo assay; format: functional, cell-based; details: A2780, 72 h
Procedure, shortened: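 A2780 cells were seeded at 10000–30000 cells/cm² in medium with 10% FCS. After 24 h they were treated with serial dilutions of compound, in two replicates. Cell amount was read by Cell Titer Glo 72 h after treatment. IC50 came from sigmoidal fitting.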

[1] = molecular target: T1, Cyclin-dependent kinase 2 (Homo sapiens, UniProt P24941); experiment: Inhibition of CDK2/Cyclin A
Aurora kinase A = molecular target: T2, Aurora kinase A (Homo sapiens, UniProt O14965); experiment: Inhibition of Aurora A
T2 sequence (O14965 whole entry): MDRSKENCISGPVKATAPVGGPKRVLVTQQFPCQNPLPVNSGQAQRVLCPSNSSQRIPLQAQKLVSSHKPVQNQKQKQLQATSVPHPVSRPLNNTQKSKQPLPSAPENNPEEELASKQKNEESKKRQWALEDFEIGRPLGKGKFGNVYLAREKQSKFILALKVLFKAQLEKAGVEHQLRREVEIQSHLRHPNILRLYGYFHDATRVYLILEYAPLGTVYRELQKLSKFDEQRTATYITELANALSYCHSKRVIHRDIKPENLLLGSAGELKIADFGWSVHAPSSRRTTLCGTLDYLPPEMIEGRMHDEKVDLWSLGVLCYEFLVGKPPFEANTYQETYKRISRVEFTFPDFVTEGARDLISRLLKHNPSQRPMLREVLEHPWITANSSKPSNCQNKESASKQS

[2] = Solubility at pH 7; format: physicochemical; details: buffer
[3] = Volume of distribution at steady state in fasted nu/nu mouse at 10 mg/kg, iv by LC/MS/MS analysis; format: ADME, organism-based; design: dose 10 mg/kg, route intravenous; details: in vivo, read-out: Vdss
Procedure, shortened: (§1)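 Overnight-fasted male Nu/Nu mice received a single 10 mg/kg dose iv or orally, in 5% dextrose vehicle, given as the hydrochloride salt. Three mice per route. Saphenous vein blood was drawn predose and at 0.083 (iv) or 0.25 (po), 0.5, 1, 6 and 24 h. Samples were spun at 10000g for 3 min at 4 °C, and plasma was stored at -80 °C until analysis.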

Cytochrome P450 3A4 = Cytochrome P450 3A4 (Homo sapiens, UniProt P08684); experiment: Inhibition of human CYP3A4 assessed as compound remaining by LC/MS/MS analysis; format: ADME; design: concentration or dose not given beside the values
Sequence of Cytochrome P450 3A4 (P08684 whole entry): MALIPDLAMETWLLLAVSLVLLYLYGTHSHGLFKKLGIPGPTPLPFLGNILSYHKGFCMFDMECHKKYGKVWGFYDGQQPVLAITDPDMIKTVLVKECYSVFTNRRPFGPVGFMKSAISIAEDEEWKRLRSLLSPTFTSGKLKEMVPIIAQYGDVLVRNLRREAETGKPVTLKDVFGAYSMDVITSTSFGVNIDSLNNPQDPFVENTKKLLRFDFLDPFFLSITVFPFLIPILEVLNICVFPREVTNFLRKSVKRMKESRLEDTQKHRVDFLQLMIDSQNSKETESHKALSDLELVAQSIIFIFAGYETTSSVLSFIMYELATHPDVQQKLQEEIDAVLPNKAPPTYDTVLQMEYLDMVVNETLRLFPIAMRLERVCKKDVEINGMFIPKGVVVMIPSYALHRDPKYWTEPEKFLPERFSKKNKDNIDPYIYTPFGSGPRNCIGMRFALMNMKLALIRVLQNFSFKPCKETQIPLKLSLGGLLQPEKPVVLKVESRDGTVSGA

[4] = Half life in fasted nu/nu mouse at 10 mg/kg, iv by LC/MS/MS analysis; format: ADME, organism-based; design: dose 10 mg/kg, route intravenous; details: in vivo; procedure, shortened: as §1
[5] = AUC in fasted nu/nu mouse at 10 mg/kg, po LC/MS/MS analysis; format: ADME, organism-based; design: dose 10 mg/kg, route oral; details: plasma; procedure, shortened: as §1
[6] = Solubility in 5% dextrose; format: physicochemical
[7] = Oral bioavailability in fasted nu/nu mouse at 10 mg/kg by LC/MS/MS analysis; format: ADME, organism-based; details: in vivo; procedure, shortened: as §1
Homo sapiens = organism: Homo sapiens; experiment: Protein binding in human plasma; details: read-out: PPB (converted)
[8] = Cmax in fasted nu/nu mouse at 10 mg/kg, po by LC/MS/MS analysis; format: ADME, organism-based; design: dose 10 mg/kg, route oral; details: in vivo; procedure, shortened: as §1
[9] = Half life in fasted nu/nu mouse at 10 mg/kg, po by LC/MS/MS analysis; format: ADME, organism-based; design: dose 10 mg/kg, route oral; details: in vivo; procedure, shortened: as §1
[10] = Clearance in fasted nu/nu mouse at 10 mg/kg, iv by LC/MS/MS analysis; format: ADME, organism-based; design: dose 10 mg/kg, route intravenous; details: in vivo; procedure, shortened: as §1
[11] = molecular target: T1, Cyclin-dependent kinase 2; experiment: Inhibition of CDK2 in human A2780 cells assessed as accumulation of hypophosphorylated form of retinoblastoma protein at 3 uM relative to control; format: cell-based
Procedure, shortened: (§2)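 A2780 human ovarian carcinoma cells (ECACC) were seeded at 25 000 cells/cm2 in RPMI 1640 pH 7.4 with 10% FBS and 2 mM L-glutamine, at 37 °C in 5% CO2. They were exposed 24 h later to 1 or 3 µM. Floating and adherent cells were harvested with trypsin/EDTA. Extracts were immunoblotted for hyper- and hypophosphorylated pRb and compared with untreated cells.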

[12] = molecular target: T1, Cyclin-dependent kinase 2; experiment: Inhibition of CDK2 in human A2780 cells assessed as accumulation of hypophosphorylated form of retinoblastoma protein at 1 uM relative to control; format: cell-based; procedure, shortened: as §2
[13] = molecular target: T1, Cyclin-dependent kinase 2; experiment: Inhibition of CDK2 in human A2780 cells assessed as reduction of hyperphosphorylated form of retinoblastoma protein at 3 uM relative to control; format: cell-based; procedure, shortened: as §2
[14] = molecular target: T1, Cyclin-dependent kinase 2; experiment: Inhibition of CDK2 in human A2780 cells assessed as reduction of hyperphosphorylated form of retinoblastoma protein at 1 uM relative to control; format: cell-based; procedure, shortened: as §2
Mus musculus = experiment: Hepatic blood flow in fasted nu/nu mouse at 10 mg/kg, iv by LC/MS/MS analysis; format: ADME, organism-based, Liver; design: dose 10 mg/kg, route intravenous; details: in vivo

Row | SMILES | IC50 (A2780) [µM] | IC50 [1] [µM] | IC50 (Aurora kinase A) [µM] | solubility [2] [µM] | also measured
1 | CNC(=O)c1nn(C)c2c1C(C)(C)Cc1cnc(Nc3cccc(OC4CCN(C)CC4)c3)nc1-2 | 0.39 | 0.047 | 1.58 | 160 (≈ 76.1 µg/mL) | 
2 | CNC(=O)c1nn(C)c2c1C(C)(C)Cc1cnc(Nc3ccc(CN4CCN(C)CC4)cc3)nc1-2 | 0.24 | 0.055 | 1.61 | 170 (≈ 80.7 µg/mL) | 
3 | CNC(=O)c1nn(C)c2c1C(C)(C)Cc1cnc(Nc3ccc(CN4CCN(C)CC4)cc3)nc1-2.Cl |  |  |  |  | Vd [3]: 3.23 L/kg; Activity (Cytochrome P450 3A4): 50%; half-life [4]: 1.8 h; AUC [5]: 3.37 µM·h; solubility [6]: 10000 µg/mL; bioavailability [7]: 42%; fraction unbound (Homo sapiens): 0.01; Cmax [8]: 770 nM; half-life [9]: 4.2 h; clearance [10]: 31.6 mL/min/kg
4 | CNC(=O)c1nn(C)c2c1C(C)(C)Cc1cnc(Nc3cccc(CN4CCN(C)CC4)c3)nc1-2 | 0.57 | 0.059 | 1.18 | 162 (≈ 76.9 µg/mL) | 
5 | CN1CCN(c2ccc(Nc3ncc4c(n3)-c3c(c(C(N)=O)nn3C)CC4)cc2)CC1 | 0.03 | 0.002 | 0.053 | 156 (≈ 65.3 µg/mL) | 
6 | Cn1nc(C(N)=O)c2c1-c1nc(Nc3ccccc3)ncc1CC2 |  |  |  | 3 (≈ 0.961 µg/mL) | 
7 | CNC(=O)c1nn(C)c2c1C(C)(C)Cc1cnc(Nc3ccc(N(C)C)cc3)nc1-2 | 0.5 | 0.059 | 0.855 | 56 (≈ 22.7 µg/mL) | 
8 | CNC(=O)c1nn(C)c2c1C(C)(C)Cc1cnc(Nc3ccc(CN(C)C)cc3)nc1-2 | 0.11 | 0.035 | > 5 | 206 (≈ 86.4 µg/mL) | 
9 | CNC(=O)c1nn(C)c2c1C(C)(C)Cc1cnc(Nc3ccc(OC4CCN(C)CC4)cc3)nc1-2.Cl |  |  |  |  | Vd [3]: 5.27 L/kg; Activity (Cytochrome P450 3A4): 63%; half-life [4]: 1.9 h; AUC [5]: 2.51 µM·h; solubility [6]: 10000 µg/mL; bioavailability [7]: 38%; Cmax [8]: 600 nM; half-life [9]: 3.9 h; clearance [10]: 43.7 mL/min/kg
10 | CNC(=O)c1nn(C)c2c1C(C)(C)Cc1cnc(Nc3cccc(N(C)C)c3)nc1-2 | 3.01 | 0.22 | 1.44 | 41 (≈ 16.6 µg/mL) | 
11 | CN1CCN(c2ccc(Nc3ncc4c(n3)-c3c(c(C(N)=O)nn3C)C(C)(C)C4)cc2)CC1.Cl |  |  |  |  | Activity (Cytochrome P450 3A4): 82%; solubility [6]: 3400 µg/mL; fraction unbound (Homo sapiens): 0.01
12 | Cn1nc(C(N)=O)c2c1-c1nc(Nc3ccc(N4CCOCC4)cc3)ncc1CC2 | 0.12 | 0.014 | 0.051 | 10 (≈ 4.05 µg/mL) | 
13 | Cn1nc(C(=O)NC2CC2)c2c1-c1nc(Nc3ccccc3)ncc1CC2 |  |  |  | 1 (≈ 0.36 µg/mL) | 
14 | CNC(=O)c1nn(C)c2c1C(C)(C)Cc1cnc(Nc3cccc(N4CCN(C)CC4)c3)nc1-2 | 0.53 | 0.031 | 1 | 182 (≈ 83.8 µg/mL) | 
15 | Cn1nc(C(=O)NC2CCCC2)c2c1-c1nc(Nc3ccccc3)ncc1CC2 |  |  |  | 1 (≈ 0.388 µg/mL) | 
16 | Cn1nc(C(=O)Nc2ccccc2)c2c1-c1nc(Nc3ccccc3)ncc1CC2 |  |  |  | 1 (≈ 0.396 µg/mL) | 

Row | SMILES | IC50 (A2780) [µM] | IC50 [1] [µM] | IC50 (Aurora kinase A) [µM] | solubility [2] [µM] | also measured
17 | CNC(=O)c1nn(C)c2c1C(C)(C)Cc1cnc(Nc3ccc(OC4CCN(C)CC4)cc3)nc1-2 | 0.17 | 0.029 | 1.34 | 183 (≈ 87 µg/mL) | 
18 | Cn1nc(C(=O)NCCO)c2c1-c1nc(Nc3ccccc3)ncc1CC2 | 2.38 | 0.074 | 0.364 | 7 (≈ 2.55 µg/mL) | 
19 | CN1CCN(c2cccc(Nc3ncc4c(n3)-c3c(c(C(N)=O)nn3C)CC4)c2)CC1 | 0.03 | 0.001 | 0.03 | 47 (≈ 19.7 µg/mL) | 
20 | CNC(=O)c1nn(C)c2c1C(C)(C)Cc1cnc(Nc3ccc(N4CCN(C)CC4)cc3)nc1-2 |  |  |  |  | Activity [11]: Active; Activity [12]: Active; Activity [13]: Active; Activity [14]: Active
21 | CNC(=O)c1nn(C)c2c1CCc1cnc(Nc3ccc(N4CCN(C)CC4)cc3)nc1-2 | 0.19 | 0.045 | 0.175 | 211 (≈ 91.3 µg/mL) | 
22 | CNC(=O)c1nn(C)c2c1C(C)(C)Cc1cnc(Nc3ccc(N4CCN(C)CC4)cc3)nc1-2.Cl |  |  |  |  | Vd [3]: 4.82 L/kg; Activity (Cytochrome P450 3A4): 85%; half-life [4]: 2.6 h; AUC [5]: 8.29 µM·h; solubility [6]: 10000 µg/mL; bioavailability [7]: 85%; Cmax [8]: 2350 nM; half-life [9]: 2.9 h; clearance [10]: 31.2 mL/min/kg; Activity (Mus musculus): 36%
23 | CNC(=O)c1nn(C)c2c1C(C)(C)Cc1cnc(Nc3cccc(CN4CCOCC4)c3)nc1-2 | 0.87 | 0.16 | 0.638 | 121 (≈ 55.8 µg/mL) | 
24 | CNC(=O)c1nn(C)c2c1C(C)(C)Cc1cnc(Nc3ccc(CN(C)C)cc3)nc1-2.Cl |  |  |  |  | Vd [3]: 4.04 L/kg; Activity (Cytochrome P450 3A4): 77%; half-life [4]: 1.4 h; AUC [5]: 1.97 µM·h; solubility [6]: 10000 µg/mL; bioavailability [7]: 28%; fraction unbound (Homo sapiens): 0.05; Cmax [8]: 570 nM; half-life [9]: 3.4 h; clearance [10]: 53.3 mL/min/kg
25 | CNC(=O)c1nn(C)c2c1C(C)(C)Cc1cnc(Nc3cccc(N4CCOCC4)c3)nc1-2 | 0.7 | 0.248 | 0.625 | 51 (≈ 22.8 µg/mL) | 
26 | CNC(=O)c1nn(C)c2c1CCc1cnc(Nc3ccccc3)nc1-2 |  |  |  | 1 (≈ 0.334 µg/mL) | 
27 | CNC(=O)c1nn(C)c2c1C(C)(C)Cc1cnc(Nc3cccc(CN(C)C)c3)nc1-2 | 0.5 | 0.083 | 2.94 | 193 (≈ 81 µg/mL) | 
28 | CN1CCN(c2ccc(Nc3ncc4c(n3)-c3c(c(C(N)=O)nn3C)C(C)(C)C4)cc2)CC1 | 0.05 | 0.017 | 0.582 | 98 (≈ 43.8 µg/mL) | 
29 | Cn1nc(C(N)=O)c2c1-c1nc(Nc3ccccc3)ncc1CC2(C)C | 0.17 | 0.024 | > 10 | < 1 | 
30 | Cn1nc(C(=O)NCc2ccccc2)c2c1-c1nc(Nc3ccccc3)ncc1CC2 | 0.58 | 1.05 | 0.374 | 1 (≈ 0.41 µg/mL) | 
31 | CNC(=O)c1nn(C)c2c1C(C)(C)Cc1cnc(Nc3ccc(N4CCOCC4)cc3)nc1-2 | 0.37 | 0.137 | 0.649 | 46 (≈ 20.6 µg/mL) | 
32 | CNC(=O)c1nn(C)c2c1C(C)(C)Cc1cnc(Nc3ccc(CN4CCOCC4)cc3)nc1-2 | 0.35 | 0.036 | 0.535 | 133 (≈ 61.4 µg/mL) | 
